# Compound activity from PubChem.
# OX1R antag-1 – blocks the human orexin 1 receptor; O43613; CHO/OX1R cells, Fluo-8 calcium fluorescence, orexin A; inhibition, % at 5 µM; 330,000 tested, 0.43% active; AID 434989;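 active = inhibition above its plate's threshold, mean inhibition of all tested compounds on the plate plus 3 SD, cut at about 37% in these data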;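 also: 0% = orexin A challenge wells and 100% = SB-334867-A antagonist wells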
# Target sequence (O43613 whole entry, looked up): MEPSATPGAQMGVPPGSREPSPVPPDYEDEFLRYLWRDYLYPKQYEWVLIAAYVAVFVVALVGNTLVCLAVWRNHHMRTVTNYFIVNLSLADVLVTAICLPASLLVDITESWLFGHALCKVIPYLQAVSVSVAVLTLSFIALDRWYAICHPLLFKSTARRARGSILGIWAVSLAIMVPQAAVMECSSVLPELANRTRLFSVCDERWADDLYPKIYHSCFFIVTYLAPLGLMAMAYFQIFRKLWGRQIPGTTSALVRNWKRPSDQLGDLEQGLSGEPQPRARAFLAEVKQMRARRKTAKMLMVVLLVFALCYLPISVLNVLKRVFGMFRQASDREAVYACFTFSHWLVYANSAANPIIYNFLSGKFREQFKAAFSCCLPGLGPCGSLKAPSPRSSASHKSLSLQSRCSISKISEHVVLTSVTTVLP
# CHO parental Ca – counter-screen: ATP calcium response change in parental CHO cells; parental CHO-K1, ATP-induced calcium, Fluo-8 fluorescence; inhibition, % at 5.6 µM; 330,000 tested, 0.63% active;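 active = inhibition above that plate's mean sample inhibition plus 3 SD, cut at about 26% in these data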;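 also: 0% = ATP-challenged DMSO wells and 100% = DMSO wells without ATP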
#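 Test system: untransfected parental CHO cell line. Compound: one dose, 5.6 µM nominal. Detection: intracellular calcium via Fluo-8 no-wash fluorescent dye. Measure: % inhibition. Benchmarks: ATP-challenged DMSO wells low, unchallenged DMSO wells high.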
# TAAR1 agonist – human TAAR1 agonism; CHO RD-HGA16 TAAR1, Fluo-8 calcium fluorescence; vehicle wells 0%, saturating PEA agonist 100%; activation, % at 3 µM; 360,000 tested, 0.99% active; AID 624467;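 active = activation above the mean activation of all test compounds in the run plus 3 SD, cut at about 38% in these data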
#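 Test system: RD-HGA16 (CHO) cells co-expressing Gα16 and hTAAR1 / Benchmarks: DMSO vehicle as 0%, PEA at EC100 as 100% / Repeats: no replicates (n 1) / Measure: % activation from peak over basal fluorescence ratio, DMSO-to-PEA scaled / Timing: 17-24 h plating, Fluo-8 75 min 37 °C, 30 min RT / Technique: kinetic Fluo-8 calcium fluorescence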
# GPR7 antag – blocks human GPR7 receptor signaling; P48145; inhibition, % at 4.4 µM; 290,000 tested, 1.1% active; GPR7-expressing cells, fluorescence antagonist assay; in the data active = inhibition above about 16%, passing the limit was not always enough;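 also: cells stimulated with the agonist NPW; 0% = agonist with vehicle and 100% = vehicle without agonist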
# TAAR1 antagonist – antagonists of human TAAR1. Q96RJ0. CHO RD-HGA16 TAAR1, Fluo-8 calcium fluorescence, antagonist. inhibition, % at 3 µM. 360,000 tested, 1.5% active. AID 624466;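 active = inhibition above a per-plate cutoff, the mean inhibition of test compounds on that plate plus 3 SD, cut at about 49% in these data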;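 also: 0% = DMSO plus EC80 beta-PEA response and 100% = DMSO alone without agonist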
#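 Test system: RD-HGA16 CHO cells with stable hTAAR1 and Gα16 / Probe or stimulus: EC80 β-phenethylamine stimulus / Times: seeding 17-24 h prior, 75-min 37 °C, 30-min RT dye loading / Detection: Fluo-8 calcium-sensitive fluorescence / Read-out basis: % inhibition scaled between DMSO and EC80 PEA controls / Repeats: singlicate, one well per test compound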
# OX1R antag-2 – blocks the human orexin 1 receptor | O43613 | OX1R-expressing cells, FRET antagonist read-out | inhibition, % at 6.6 µM | 330,000 tested, 1.8% active | AID 485270; in the data active = inhibition mostly above about 38%, no sharp cut-off; inactive = mostly below about 40%;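 also: 0% = agonist challenge alone and 100% = reference antagonist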
# GPR7 antag conf – confirmation of human GPR7 antagonists; shares compounds with GPR7 antag; GPR7-expressing cells, calcium fluorescence antagonist mode; inhibition, % at 4.4 µM; 2,400 tested, 52% active; AID 1952; in the data active = inhibition above about 24%;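 also: stimulated with the GPR7 agonist NPW; 0% = agonist plus vehicle and 100% = vehicle alone without agonist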
# MCHR1 antag – antagonizes human MCHR1, a GPR7 antagonist counter-screen | 2,400 tested, 62% active | inhibition, % at 4.4 µM | MCHR1-expressing cells, fluorescence antagonist assay | shares compounds with GPR7 antag | AID 2148; in the data active = inhibition above about 22%;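 also: 0% = vehicle with agonist and 100% = vehicle without agonist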
# The depositor's hits bear a star; x = no result shown. This is a sample that favours compounds with a hit; in the whole collection about 4.5% have one here.
SMILES,OX1R antag-1,CHO parental Ca,TAAR1 agonist,GPR7 antag,TAAR1 antagonist,OX1R antag-2,GPR7 antag conf,MCHR1 antag
COc1cccc(C(=O)N[C@H](C(=O)N2CCC[C@H]2C(=O)NCc2ccccc2)C2CCCCC2)c1,x,x,1,x,-10,x,x,x
CCN(CC(=O)Nc1ccc(N2CCOCC2)cc1)C(=O)Cc1ccccc1,-12,6,1,x,-13,10,x,x
COc1ccc2c(c1)C(=O)N(c1ccccc1)C(=O)C2,-26,-10,5,28*,-7,25,8,1
COC(=O)c1cc2c(c3c4cc(OC)ccc4n(S(C)(=O)=O)c13)C(=O)N(C)C2,x,x,1,x,8,x,x,x
Cc1cccc(N(C)C(=O)COc2cc(=O)n(C)c3ccccc23)c1,-23,-12,2,64*,-34,11,-2,6
Clc1ccccc1-c1nnn(Cc2ccc(-c3nn[nH]n3)cc2)n1,-16,-1,14,24*,-4,25,29*,19
Cc1cccnc1NC(=O)c1ccc(Cl)c(S(=O)(=O)N2CCCCC2)c1,-20,-4,0,x,11,9,x,x
COC(=O)Cn1cnc2c(NC(=O)c3ccccc3)ncnc21,x,x,1,x,-14,x,x,x
CCCCC[C@@H](C)N1C[C@@H](COCc2ccccc2)Oc2cc(N3CC[C@@H](N(C)C)C3)ccc2S1(=O)=O,x,x,21,x,-12,x,x,x
CN(C)Cc1c(C(C)(C)O)[nH]c2ccc(C(F)(F)F)cc12,-10,-2,8,x,-6,7,x,x
O=C(NCC(=O)N(CCc1ccccc1)C(C(=O)NC1CCCC1)c1cccnc1)c1ccco1 (stereo unspecified),-32,-9,x,-9,x,7,x,x
CCCN(CC(=O)Nc1ccccc1OC)C(=O)c1ccc(S(=O)(=O)Nc2ccccc2OC)cc1,x,x,7,x,19,x,x,x
CCc1ccc(CNC(=O)Cn2nc(-c3ccccc3)ccc2=O)cc1,-13,-14,4,31*,-4,21,13,0
C[C@H]1CC[C@H]2C(=O)N3[C@H](c4ccccc4Br)[C@@H](C)CC[C@H]3C(=O)N2[C@@H]1c1ccccc1Br,39,23,x,29*,x,75*,57*,59*
O=[N+]([O-])c1ccc(NCCNS(=O)(=O)c2ccccc2)cc1,-12,-1,4,25*,19,14,28*,32*
COc1ccc(N2C(=O)c3cccc4cccc(c34)C2=O)cc1,-11,-5,1,-8,-10,13,x,x
COc1ccc(OCC(=O)Nc2c(C(=O)N(CCN(C)C)Cc3ccco3)oc3ccccc23)cc1,13,-3,13,28*,41,20,23,35*
CC1CCN(c2ccc3c(c2)S(=O)(=O)c2cccc(C(=O)NCc4ccc(F)cc4)c2C3=O)CC1,-4,-14,22,x,38,0,x,x
CC(=O)Nc1ccc(S(=O)(=O)NCC2CCN(C(=O)C(=O)c3cccs3)CC2)cc1,x,x,4,x,-7,x,x,x
CCOC(=O)c1c(C)[nH]c(C)c1C(=O)CSc1nc2ccccc2c(=O)n1-c1ccc(C)cc1,-13,-15,2,-13,1,15,x,x
CCN1CCN(Cc2nc3cc(NC(=O)COc4ccc([N+](=O)[O-])cc4)ccc3n2C)CC1,-5,3,0,-3,-27,13,x,x
CC(C)c1ccc(C(=O)Nc2nnc(S(=O)(=O)N3CCCCC3)s2)cc1,-15,-8,-2,67*,-6,13,-8,27*
CCc1ccc(N2C(=O)CN(Cc3ccccc3)C2=S)cc1,-23,0,-1,39*,10,7,5,-3
COc1ccc2[nH]c3c(c2c1)CCN1C(=O)N([C@@H](C)C(=O)NC2CCCCC2C)C(=O)[C@]31C (stereo partly specified),-3,-17,-1,23*,-15,47*,10,58*
Cc1cccc2cc3c(nc12)SC(=NCC1CCCO1)N(Cc1ccco1)C3 (stereo unspecified),-35,-31,x,22*,x,31,13,60*
SMILES,OX1R antag-1,CHO parental Ca,TAAR1 agonist,GPR7 antag,TAAR1 antagonist,OX1R antag-2,GPR7 antag conf,MCHR1 antag
CN(CCOc1ccc(Cl)cc1)CC(=O)Nc1ccc(OC(F)F)cc1,-19,-9,-1,39*,7,-4,10,15
O=C(N/N=C/c1ccccc1)c1cc(-c2ccc3c(c2)OCO3)n[nH]1,-31,-9,14,23*,21,13,-1,36*
CC(C(=O)NCCCc1ccccc1)c1ccc([N+](=O)[O-])cc1 (stereo unspecified),-8,1,17,22*,3,7,33*,58*
Cc1ccc(S(=O)(=O)N2[C@@H](c3ccccc3)C(C(=O)O)=CC[C@H]2c2ccc(C(C)C)cc2)cc1,-16,-18,3,x,1,36,x,x
Cc1ccc(OCCn2c(CCCO)nc3ccccc32)cc1,-21,-6,16,23*,-17,13,11,7
COC(=O)C1=C(C)N(Cc2ccccc2C(F)(F)F)C(=NCc2ccccc2)NC1c1cccc(F)c1 (stereo unspecified),x,x,6,x,-12,x,x,x
COC(=O)c1ccc(-c2nc3cc(N)ccc3o2)cc1,-18,-12,8,61*,10,17,-12,18
CC(C)(C)c1cc(CN2CCCCC2)cc(C(C)(C)C)c1O,-17,-7,6,23*,-11,13,16,29*
CCOc1ccc(NC(=O)c2ccc(NS(=O)(=O)c3cccs3)cc2)cc1,-5,6,-2,-10,3,11,x,x
O=C(NCCCc1ccc(F)cc1)C1CCC(=O)N(CCCN2CCCC2=O)C1 (stereo unspecified),-33,-6,1,35*,4,9,-2,4
CCc1ccc(/C=C/C(=O)c2cc(Br)ccc(=O)c2O)cc1,-17,-7,27,-10,32,15,x,x
O=C(Nc1cccnc1)c1cc(-c2ccccc2O)on1,-8,-5,7,39*,-14,7,40*,43*
Cc1cc2nc3c(=O)[nH]c(=O)[nH]c3nc2c([N+](=O)[O-])c1N,x,x,13,25*,8,x,13,4
CCN1CCN(C2=CC3=CC(=C(C#N)C#N)CCC3CC2)CC1 (stereo unspecified),x,x,x,60*,x,x,68*,91*
COc1ccc(CN2C(=O)c3ccccc3C2C(=O)NC2CCCCCC2)c(OC)c1 (stereo unspecified),x,x,0,33*,12,x,21,34*
C#CCOCCOCCOCCNc1nc(N2CCN(C(=O)CCCCCCCCCCNC(=O)Cn3cc(CCCCCN)nn3)CC2)nc(N2CCN(C(=O)CCCCCCCCCCNC(=O)[C@H]([C@@H](C)CC)n3cc(CCCCCN)nn3)CC2)n1,-4,33,x,x,x,5,x,x
Cc1cccc(C(=O)NC2CCN(CC(=O)NCc3ccccc3F)CC2)c1,-7,-13,-2,-15,0,18,x,x
